Assay results taken from ChEMBL document CHEMBL3352052, “Bioactive metabolites from Chaetomium aureum: structure elucidation and inhibition of the Hsp90 machine chaperoning activity” (Bioorg Med Chem, 2015).
The source made the active and inactive calls. The calls are words filed in the database; no cut-off is given here.

Legend:
Oryctolagus cuniculus = species: Oryctolagus cuniculus; assay: Inhibition of Hsp90 chaperoning activity in rabbit reticulocyte lysate assessed as progesterone receptor hormone binding activity by liquid scintillation counting analysis
Method in brief: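 Purified PR was bound to PR22 antibody-protein A-sepharose beads and mildly heat-denatured. Then 0.1 μM [3H]-progesterone was added for 3 h on ice, beads washed three times, and bound hormone counted by liquid scintillation.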

Hs-578T [1] = assay: Cytotoxicity against human Hs578T cells assessed as cell survival at 10 to 20 uM after 48 hrs by MTS assay; assay type: functional, cell-based
MDA-MB-231 [2] = assay: Cytotoxicity against human MDA-MB-231 cells assessed as cell survival at 10 to 20 uM after 48 hrs by MTS assay; assay type: functional, cell-based
LNCaP [3] = assay: Cytotoxicity against human LNCAP cells assessed as cell survival at 10 to 20 uM after 48 hrs by MTS assay; assay type: functional, cell-based
MDA-MB-231 [4] = assay: Cytotoxicity against human MDA-MB-231 cells assessed as cell survival at 10 to 20 uM by MTS assay; assay type: functional, cell-based
Hs-578T [5] = assay: Induction of Hsp70 overexpression in human Hs578T cells at 10 to 20 uM by Western blot analysis; assay type: functional, cell-based
Method in brief: (§1)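 Hs578T cells seeded in 6-well plates, treated the next day for 48 h, with medium and drug at the same concentration replaced every 24 h. Cells were harvested at 48 h and lysed, and 10 μg protein lysate was analysed by Western blot with specific antibodies, including rabbit anti-total GR.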

MCF7 = assay: Cytotoxicity against human MCF7 cells assessed as cell survival at 10 to 20 uM by MTS assay; assay type: functional, cell-based
Hs-578T [6] = assay: Induction of Hsp40 degradation in human Hs578T cells at 10 to 20 uM by Western blot analysis; assay type: functional, cell-based; method in brief: as §1
LNCaP [7] = assay: Cytotoxicity against human LNCAP cells assessed as cell survival at 10 to 20 uM by MTS assay; assay type: functional, cell-based
MDA-MB-453 = assay: Cytotoxicity against human MDA-MB-453 cells assessed as cell survival at 10 to 20 uM by MTS assay; assay type: functional, cell-based
Hs-578T [8] = assay: Cytotoxicity against human Hs578T cells assessed as cell survival at 10 to 20 uM by MTS assay; assay type: functional, cell-based
HeLa = assay: Cytotoxicity against human HeLa cells assessed as cell survival at 10 to 20 uM by MTS assay; assay type: functional, cell-based
Hs-578T [9] = assay: Induction of glucocorticoid receptor degradation in human Hs578T cells at 10 to 20 uM by Western blot analysis; assay type: functional, cell-based; method in brief: as §1

Structure (SMILES) | inhibition (Oryctolagus cuniculus) | inhibition (Hs-578T [1]) | inhibition (MDA-MB-231 [2]) | inhibition (LNCaP [3]) | Activity (MDA-MB-231 [4]) | Activity (Hs-578T [5]) | Activity (MCF7) | Activity (Hs-578T [6]) | Activity (LNCaP [7]) | Activity (MDA-MB-453) | Activity (Hs-578T [8]) | Activity (HeLa) | Activity (Hs-578T [9])
CC[C@H](C)/C=C(C)/C=C/C1=CC2=C(Cl)C(=O)[C@](C)(O)C(=O)C2=CO1 | Active | Active | Active | Active | – | – | – | – | – | – | – | – | –
C=CCNC1=C2C[C@@H](C)C[C@H](OC)[C@H](O)[C@@H](C)/C=C(\C)[C@H](OC(N)=O)[C@@H](OC)/C=C\C=C(/C)C(=O)NC(=CC1=O)C2=O | Active | – | – | – | – | – | – | – | – | – | – | – | –
CC[C@H](C)/C=C(C)/C=C/C1=CC2=C(Cl)C(=O)[C@](C)(OC(C)=O)C(=O)C2=CO1 | Active | – | – | – | inactive | Active | inactive | Active | inactive | inactive | inactive | inactive | Active
